From ChEMBL document CHEMBL4813946, “Discovery of novel 4-azaaryl-N-phenylpyrimidin-2-amine derivatives as potent and selective FLT3 inhibitors for acute myeloid leukaemia with FLT3 mutations” (Eur J Med Chem, 2021)
Activity calls are given as the source filed them. The rule behind the calls is not given here.

What was measured:
[1] = Inhibition of FLT3 ITD-NPOS mutant (unknown origin) incubated for 120 mins by ADP-glo based luminescence assay; parameters: species or system Homo sapiens
[2] = Inhibition of FLT3 ITD-W51 mutant (unknown origin) incubated for 120 mins by ADP-glo based luminescence assay; parameters: species or system Homo sapiens
[3] = molecular target: Receptor-type tyrosine-protein kinase FLT3 (Homo sapiens, UniProt P36888, F594-R595INSR); assay: Inhibition of FLT3 F594_R595insR mutant (unknown origin) incubated for 120 mins by ADP-glo based luminescence assay
Chain of Receptor-type tyrosine-protein kinase FLT3 (Homo sapiens, UniProt P36888, F594-R595INSR) (P36888 whole entry, looked up, stated change not applied): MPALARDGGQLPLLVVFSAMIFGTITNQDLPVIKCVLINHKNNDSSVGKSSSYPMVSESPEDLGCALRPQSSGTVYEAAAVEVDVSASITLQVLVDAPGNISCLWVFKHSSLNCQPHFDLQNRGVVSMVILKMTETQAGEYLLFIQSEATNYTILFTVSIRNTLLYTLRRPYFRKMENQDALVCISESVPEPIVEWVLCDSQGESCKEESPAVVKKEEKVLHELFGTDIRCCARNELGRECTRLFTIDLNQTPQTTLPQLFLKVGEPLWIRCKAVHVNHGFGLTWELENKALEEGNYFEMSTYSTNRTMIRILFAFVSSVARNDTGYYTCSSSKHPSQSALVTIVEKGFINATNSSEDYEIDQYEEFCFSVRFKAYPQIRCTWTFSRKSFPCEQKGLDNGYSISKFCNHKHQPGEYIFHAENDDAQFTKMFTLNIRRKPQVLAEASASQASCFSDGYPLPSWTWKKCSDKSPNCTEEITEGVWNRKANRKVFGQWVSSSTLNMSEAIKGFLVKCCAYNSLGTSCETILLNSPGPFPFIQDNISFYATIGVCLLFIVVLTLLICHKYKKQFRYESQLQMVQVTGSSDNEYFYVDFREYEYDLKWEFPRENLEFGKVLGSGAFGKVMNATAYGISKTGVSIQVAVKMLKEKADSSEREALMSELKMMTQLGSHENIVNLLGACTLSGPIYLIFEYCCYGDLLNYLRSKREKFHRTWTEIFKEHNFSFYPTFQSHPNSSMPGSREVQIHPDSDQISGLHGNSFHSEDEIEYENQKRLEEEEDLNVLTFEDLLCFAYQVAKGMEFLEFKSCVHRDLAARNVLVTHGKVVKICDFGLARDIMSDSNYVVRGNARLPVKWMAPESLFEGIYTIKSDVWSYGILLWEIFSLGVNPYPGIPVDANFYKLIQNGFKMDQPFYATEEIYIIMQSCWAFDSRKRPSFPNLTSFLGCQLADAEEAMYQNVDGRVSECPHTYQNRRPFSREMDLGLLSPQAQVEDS

[4] = molecular target: Receptor-type tyrosine-protein kinase FLT3 (Homo sapiens, UniProt P36888, R595-E596INSEY); assay: Inhibition of FLT3 R595_E596insEY mutant (unknown origin) incubated for 120 mins by ADP-glo based luminescence assay
Chain of Receptor-type tyrosine-protein kinase FLT3 (Homo sapiens, UniProt P36888, R595-E596INSEY) (P36888 whole entry, looked up, stated change not applied): as above

[5] = tested on: MV4-11; assay: Induction of apoptosis in human MV4-11 cells assessed as late apoptotic cells at 1 x GI50 concentration incubated for 24 hrs by annexin V-FITC and propidium iodide staining based flow cytometry (reference value: 12.45 %); assay type: functional
[6] = tested on: MV4-11; assay: Induction of apoptosis in human MV4-11 cells assessed as early apoptotic cells at 5 x GI50 concentration incubated for 24 hrs by annexin V-FITC and propidium iodide staining based flow cytometry (reference value: 2.12 %); assay type: functional
[7] = tested on: MV4-11; assay: Induction of apoptosis in human MV4-11 cells assessed as late apoptotic cells at 5 x GI50 concentration incubated for 24 hrs by annexin V-FITC and propidium iodide staining based flow cytometry (reference value: 12.45 %); assay type: functional
[8] = tested on: MV4-11; assay: Induction of apoptosis in human MV4-11 cells assessed as viable cells at 5 x GI50 concentration incubated for 24 hrs by annexin V-FITC and propidium iodide staining based flow cytometry (reference value: 84.68 %); assay type: functional
[9] = tested on: MV4-11; assay: Induction of apoptosis in human MV4-11 cells assessed as viable cells at 10 x GI50 concentration incubated for 24 hrs by annexin V-FITC and propidium iodide staining based flow cytometry (reference value: 84.68 %); assay type: functional
[10] = tested on: MV4-11; assay: Induction of apoptosis in human MV4-11 cells assessed as viable cells at 20 x GI50 concentration incubated for 24 hrs by annexin V-FITC and propidium iodide staining based flow cytometry (reference value: 84.68 %); assay type: functional
[11] = tested on: MV4-11; assay: Induction of apoptosis in human MV4-11 cells assessed as early apoptotic cells at 1 x GI50 concentration incubated for 48 hrs by annexin V-FITC and propidium iodide staining based flow cytometry (reference value: 1.08 %); assay type: functional
[12] = tested on: MV4-11; assay: Induction of apoptosis in human MV4-11 cells assessed as necrotic cells at 1 x GI50 concentration incubated for 48 hrs by annexin V-FITC and propidium iodide staining based flow cytometry (reference value: 0.45 %); assay type: functional
[13] = tested on: MV4-11; assay: Induction of apoptosis in human MV4-11 cells assessed as early apoptotic cells at 5 x GI50 concentration incubated for 48 hrs by annexin V-FITC and propidium iodide staining based flow cytometry (Rvb =1.08 %); assay type: functional
[14] = tested on: MV4-11; assay: Induction of apoptosis in human MV4-11 cells assessed as viable cells at 5 x GI50 concentration incubated for 48 hrs by annexin V-FITC and propidium iodide staining based flow cytometry (reference value: 91.87 %); assay type: functional
[15] = tested on: MV4-11; assay: Induction of apoptosis in human MV4-11 cells assessed as early apoptotic cells at 10 x GI50 concentration incubated for 48 hrs by annexin V-FITC and propidium iodide staining based flow cytometry (reference value: 1.08 %); assay type: functional
[16] = tested on: MV4-11; assay: Induction of apoptosis in human MV4-11 cells assessed as necrotic cells at 20 x GI50 concentration incubated for 48 hrs by annexin V-FITC and propidium iodide staining based flow cytometry (reference value: […] %); assay type: functional
[17] = tested on: U-937; assay: Induction of apoptosis in human U937 cells assessed as late apoptotic cells at 5 x GI50 concentration incubated for 24 hrs by annexin V-FITC and propidium iodide staining based flow cytometry (Rvb =10.30 %); assay type: functional
[18] = tested on: U-937; assay: Induction of apoptosis in human U937 cells assessed as viable cells at 10 x GI50 concentration incubated for 24 hrs by annexin V-FITC and propidium iodide staining based flow cytometry (reference value: 86.80 %); assay type: functional
[19] = molecular target: Receptor-type tyrosine-protein kinase FLT3 (Homo sapiens) (UniProt P36888); assay: Inhibition of FLT3-mediated signalling pathway in human MV4-11 cells assessed as inhibition of STAT5 phosphorylation upto 20 x GI50 concentration incubated for 6 hrs by western blot analysis; assay type: cell-based
Chain of Receptor-type tyrosine-protein kinase FLT3 (Homo sapiens) (P36888 whole entry): as the sequence (P36888 whole entry, looked up, stated change not applied) above
Procedure, shortened: (§1)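 Cells lysed in phosphate lysis buffer with protease inhibitors and protein quantified. Western blots probed phospho and total STAT5, AKT, ERK, S6RP and eIF4E, plus full-length and cleaved PARP and caspase-3, with β-actin as loading control. At least two independent experiments.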

[20] = molecular target: Receptor-type tyrosine-protein kinase FLT3 (Homo sapiens) (UniProt P36888); assay: Inhibition of FLT3-mediated signalling pathway in human MV4-11 cells assessed as inhibition of AKT phosphorylation upto 20 x GI50 concentration incubated for 6 hrs by western blot analysis; assay type: cell-based; procedure, shortened: as §1
[21] = molecular target: Receptor-type tyrosine-protein kinase FLT3 (Homo sapiens) (UniProt P36888); assay: Inhibition of FLT3-mediated signalling pathway in human MV4-11 cells assessed as increase in caspase 3 expression upto 20 x GI50 concentration incubated for 6 hrs by western blot analysis; assay type: cell-based; procedure, shortened: as §1
[22] = tested on: U-937; assay: Induction of apoptosis in human U937 cells assessed as necrotic cells at 1 x GI50 concentration incubated for 48 hrs by annexin V-FITC staining based flow cytometry (reference value: 1.16 %); assay type: functional
[23] = tested on: U-937; assay: Induction of apoptosis in human U937 cells assessed as early apoptotic cells at 5 x GI50 concentration incubated for 48 hrs by annexin V-FITC staining based flow cytometry (reference value: 2.78%); assay type: functional
[24] = tested on: U-937; assay: Induction of apoptosis in human U937 cells assessed as late apoptotic cells at 5 x GI50 concentration incubated for 48 hrs by annexin V-FITC staining based flow cytometry (Rvb =9.82 %); assay type: functional
[25] = tested on: U-937; assay: Induction of apoptosis in human U937 cells assessed as necrotic cells at 5 x GI50 concentration incubated for 48 hrs by annexin V-FITC staining based flow cytometry (reference value: 1.16 %); assay type: functional
[26] = tested on: U-937; assay: Induction of apoptosis in human U937 cells assessed as early apoptotic cells at 10 x GI50 concentration incubated for 48 hrs by annexin V-FITC staining based flow cytometry (reference value: 2.78 %); assay type: functional
[27] = tested on: U-937; assay: Induction of apoptosis in human U937 cells assessed as viable cells at 10 x GI50 concentration incubated for 48 hrs by annexin V-FITC staining based flow cytometry (reference value: 86.25 %); assay type: functional
[28] = tested on: U-937; assay: Induction of apoptosis in human U937 cells assessed as viable cells at 20 x GI50 concentration incubated for 48 hrs by annexin V-FITC staining based flow cytometry (reference value: 86.25%); assay type: functional
[29] = molecular target: Receptor-type tyrosine-protein kinase FLT3 (Homo sapiens) (UniProt P36888); assay: Inhibition of FLT3-mediated signalling pathway in human U-937 cells assessed as inhibition of eIF4E phosphorylation upto 20 x GI50 concentration incubated for 6 hrs by western blot analysis; assay type: cell-based; procedure, shortened: as §1
[30] = molecular target: Receptor-type tyrosine-protein kinase FLT3 (Homo sapiens, UniProt P36888, ITD); assay: Inhibition of FLT3 ITD mutant (unknown origin) using Glu/Tyr peptide substrate incubated for 80 mins measured after 40 mins incubation under dark by ADP-glo based luminescence assay
Chain of Receptor-type tyrosine-protein kinase FLT3 (Homo sapiens, UniProt P36888, ITD) (P36888 whole entry, looked up, stated change not applied): as above

Ki [1]: 262 nM
Ki [2]: 84 nM
Ki [3]: 54 nM
Ki [4]: 77 nM
inhibition [19]: Active
inhibition [20]: Active
Activity [21]: Active
inhibition [29]: Active
Ki [30]: 2 nM
SMILES: CC(=O)N1CCN(c2ccc(Nc3nccc(-c4cn(C)c5ncccc45)n3)cc2)CC1
Activity [5]: 14.35%
Activity [6]: 1.91%
Activity [7]: 16.42%
Activity [8]: 79.81%
Activity [9]: 75%
Activity [10]: 73.52%
Activity [11]: 2.99%
Activity [12]: 0.8%
Activity [13]: 3.06%
Activity [14]: 86.83%
Activity [15]: 2.72%
Activity [16]: 32.08%
Activity [17]: 9.79%
Activity [18]: 85.8%
Activity [22]: 1.4%
Activity [23]: 2.55%
Activity [24]: 8.16%
Activity [25]: 1.19%
Activity [26]: 3.06%
Activity [27]: 83.36%
Activity [28]: 80.33%
